Data as given in ChEMBL document CHEMBL3792386, “Design, Synthesis, and Biological Evaluation of Novel Selenium (Se-NSAID) Molecules as Anticancer Agents” (J Med Chem, 2016).
The source made the active and inactive calls. The rule behind the calls is not given here.

Columns and labels:
NCI-H460 [1] = test: Antiproliferative activity against human NCI-H460 cells assessed as reduction in cell viability after 24 hrs by MTT assay; type: functional, cell-based; details: NCI-H460, 24 h
In short: (§1)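 3000 cells/well incubated in triplicate with serial concentrations of compound for 24, 48 or 72 h at 37 °C. MTT (5.0 mg/mL solution) added 3 h before the end. Formazan dissolved in DMSO, absorbance read at 570 and 630 nm. Viability normalised to vehicle control. IC50 from non-linear regression (variable slope), mean ± SD of triplicates.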

NCI-H460 [2] = test: Antiproliferative activity against human NCI-H460 cells assessed as reduction in cell viability after 72 hrs by MTT assay; type: functional, cell-based; details: NCI-H460, 72 h; in short: as §1
HepG2 [3] = test: Antiproliferative activity against human HepG2 cells assessed as reduction in cell viability after 24 hrs by MTT assay; type: functional, cell-based; details: HepG2, 24 h; in short: as §1
HepG2 [4] = test: Antiproliferative activity against human HepG2 cells assessed as reduction in cell viability after 48 hrs by MTT assay; type: functional, cell-based; details: HepG2, 48 h; in short: as §1
[5] = Antiproliferative activity against human SKOV3 cells assessed as reduction in cell viability after 48 hrs by MTT assay; type: functional, cell-based; details: SK-OV-3, 48 h; in short: as §1
[6] = Antiproliferative activity against human SKOV3 cells assessed as reduction in cell viability after 72 hrs by MTT assay; type: functional, cell-based; details: SK-OV-3, 72 h; in short: as §1
[7] = Induction of cell death in human HCT116 cells at 15 uM after 24 hrs by ethidium bromide staining-based fluorescence microscopy; type: functional, HCT-116
In short: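 HCT116 cells treated 24 h with DMSO, 1 mM aspirin or 15 μM compound, then trypsinised. Cells were stained with calcein-AM (live, esterase activity) and ethidium homodimer-1 (dead, membrane loss). Cells were imaged by fluorescence microscopy with a 20X objective, and percent dead cells was counted. Values are mean ±SD.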

HCT-116 [8] = test: Induction of cell cycle arrest in human HCT116 cells assessed as accumulation at G2/M phase at 5 uM after 12 hrs by propidium iodide staining-based flow cytometry (reference value: 10%); type: functional
HCT-116 [9] = test: Induction of apoptosis in human HCT116 cells assessed as dead cells at 2.5 uM after 24 hrs by annexin V/7-ADD staining-based flow cytometry (reference value: 3.10%); type: functional
HCT-116 [10] = test: Induction of apoptosis in human HCT116 cells assessed as early apoptotic cells at 2.5 uM after 24 hrs by annexin V/7-ADD staining-based flow cytometry (reference value: 5.20%); type: functional
HCT-116 [11] = test: Induction of apoptosis in human HCT116 cells assessed as late apoptotic cells at 5 uM after 24 hrs by annexin V/7-ADD staining-based flow cytometry (reference value: 1.65%); type: functional
HCT-116 [12] = test: Induction of apoptosis in human HCT116 cells assessed as late apoptotic cells at 10 uM after 24 hrs by annexin V/7-ADD staining-based flow cytometry (reference value: 1.65%); type: functional
HCT-116 [13] = test: Induction of apoptosis in human HCT116 cells assessed as live cells at 10 uM after 24 hrs by annexin V/7-ADD staining-based flow cytometry (reference value: 90.05%); type: functional
HCT-116 [14] = test: Induction of apoptosis in human HCT116 cells assessed as early apoptotic cells at 10 uM after 24 hrs by annexin V/7-ADD staining-based flow cytometry (reference value: 5.20%); type: functional
HCT-116 [15] = test: Induction of apoptosis in human HCT116 cells assessed as dead cells at 2.5 uM after 24 hrs by 7-ADD and caspase 3/7 activity-based flow cytometry (reference value: 3.25%); type: functional
HCT-116 [16] = test: Induction of apoptosis in human HCT116 cells assessed as late apoptotic cells at 5 uM after 24 hrs by 7-ADD and caspase 3/7 activity-based flow cytometry (reference value: 1.70%); type: functional
HCT-116 [17] = test: Induction of apoptosis in human HCT116 cells assessed as early apoptotic cells at 5 uM after 24 hrs by 7-ADD and caspase 3/7 activity-based flow cytometry (reference value: 2.45%); type: functional
HCT-116 [18] = test: Induction of apoptosis in human HCT116 cells assessed as dead cells at 10 uM after 24 hrs by 7-ADD and caspase 3/7 activity-based flow cytometry (reference value: 3.25%); type: functional
HCT-116 [19] = test: Induction of apoptosis in human HCT116 cells assessed as late apoptotic cells at 10 uM after 24 hrs by 7-ADD and caspase 3/7 activity-based flow cytometry (reference value: 1.70%); type: functional
HCT-116 [20] = test: Induction of apoptosis in human HCT116 cells assessed as live cells at 10 uM after 24 hrs by 7-ADD and caspase 3/7 activity-based flow cytometry (reference value: 92.60%); type: functional
HCT-116 [21] = test: Induction of apoptosis in human HCT116 cells assessed as early apoptotic cells at 10 uM after 24 hrs by 7-ADD and caspase 3/7 activity-based flow cytometry (reference value: 2.45%); type: functional
HCT-116 [22] = test: Induction of apoptosis in human HCT116 cells assessed as cleaved PARP level at 1 to 10 uM after 24 hrs by Western blot method; type: functional, cell-based
In short: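 HCT116 lysates after 24 h treatment made in RIPA buffer with protease and phosphatase inhibitors. Resolved by SDS-PAGE (4-12%), transferred to PVDF, probed for PARP with β-actin as loading control, detected by ECL.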

HCT-116 [23] = test: Induction of ROS generation in human HCT116 cells at 5 uM after 3 hrs by flow cytometry (reference value: 8.06%); type: functional
HCT-116 [24] = test: Induction of ROS generation in human HCT116 cells at 10 uM after 6 hrs by flow cytometry (reference value: 6%); type: functional
HT-29 [25] = test: Antiproliferative activity against human HT-29 cells assessed as reduction in cell viability after 48 hrs by MTT assay; type: functional, cell-based; details: HT-29, 48 h; in short: as §1
HT-29 [26] = test: Antiproliferative activity against human HT-29 cells assessed as reduction in cell viability after 72 hrs by MTT assay; type: functional, cell-based; details: HT-29, 72 h; in short: as §1
MDA-MB-231 = test: Antiproliferative activity against human MDA-MB-231 cells assessed as reduction in cell viability after 48 hrs by MTT assay; type: functional, cell-based; details: MDA-MB-231, 48 h; in short: as §1
[27] = Antiproliferative activity against human PANC1 cells assessed as reduction in cell viability after 24 hrs by MTT assay; type: functional, cell-based; details: PANC-1, 24 h; in short: as §1
[28] = Antiproliferative activity against human PANC1 cells assessed as reduction in cell viability after 72 hrs by MTT assay; type: functional, cell-based; details: PANC-1, 72 h; in short: as §1
RKO = test: Antiproliferative activity against human RKO cells assessed as reduction in cell viability after 24 hrs by MTT assay; type: functional, cell-based; in short: as §1
[29] = Antiproliferative activity against human HCT116 cells assessed as reduction in cell viability after 72 hrs by MTT assay; type: functional, cell-based; details: HCT-116, 72 h; in short: as §1
[30] = Antiproliferative activity against human DU145 cells assessed as reduction in cell viability after 24 hrs by MTT assay; type: functional, cell-based; details: DU-145, 24 h; in short: as §1
[31] = Antiproliferative activity against human DU145 cells assessed as reduction in cell viability after 48 hrs by MTT assay; type: functional, cell-based; details: DU-145, 48 h; in short: as §1

## CC(=O)Oc1ccccc1C(=O)NCC[Se]C#N
NCI-H460 [1]
  IC50: > 50 µM
NCI-H460 [2]
  IC50: 1.3 µM
HepG2 [3]
  IC50: 16 µM
HepG2 [4]
  IC50: 5 µM
[5]
  IC50: 5.3 µM
[6]
  IC50: 4.4 µM
[7]
  Activity: 51%
HCT-116 [8]
  Activity: 24%
HCT-116 [9]
  Activity: 1.25%
HCT-116 [10]
  Activity: 13.65%
HCT-116 [11]
  Activity: 31.35%
HCT-116 [12]
  Activity: 51.55%
HCT-116 [13]
  Activity: 14.45%
HCT-116 [14]
  Activity: 32.4%
HCT-116 [15]
  Activity: 2.1%
HCT-116 [16]
  Activity: 32.8%
HCT-116 [17]
  Activity: 44%
HCT-116 [18]
  Activity: 2.25%
HCT-116 [19]
  Activity: 46.85%
HCT-116 [20]
  Activity: 13.25%
HCT-116 [21]
  Activity: 37.65%
HCT-116 [22]
  Activity: Active
HCT-116 [23]
  Activity: 9.16%
HCT-116 [24]
  Activity: 16.54%
HT-29 [25]
  IC50: 2.1 µM
HT-29 [26]
  IC50: 2.1 µM
MDA-MB-231
  IC50: 5.5 µM
[27]
  IC50: 12.1 µM
[28]
  IC50: 2.6 µM
RKO
  IC50: 13.3 µM
[29]
  IC50: 2.1 µM
[30]
  IC50: 8.2 µM
[31]
  IC50: 3.4 µM
